Measured values: article PMC7984404 (Journal of Clinical Pharmacology, 2020)

Columns and labels:
[1] = system: pediatric patients with HAE; test: Time to onset of symptom relief; assay type: in vivo, human; settings: for Median time to 50% probability of TOSR: pediatric HAE
Procedure, shortened: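 Pediatric HAE patients aged 2-17 received single SC 0.4 mg/kg (≤30 mg). The investigator scored symptoms before and after dosing. TOSR was the earliest time with ≥20% improvement in composite score and no component worsening. Model-predicted CTOSR, AUC0-TOSR, AUC0-6 and Cmax were related to TOSR by Kaplan-Meier curves stratified by exposure tertiles, and also by age group and sex.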

[2] = cited from earlier work
Exposure parameters = assay type: in vivo, human; settings: for AUC0-6, mean (%CV) / AUC0-6, median [range] / Cmax, mean (%CV) / Cmax, median [range]: popPK model-derived
Procedure, shortened: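 Final popPK model simulated concentration-time profiles from each subject's actual dosing history: single SC doses of 30 or 45 mg in adult HAE patients, and 0.05, 0.2 and 0.4 mg/kg single ascending doses in healthy adults. AUC0-6 came from simulated rich profiles by the trapezoidal rule, alongside Cmax, tmax and distribution and terminal half-lives. Values were summarised descriptively.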

[3] = Population pharmacokinetic; assay type: in vivo, human
Procedure, shortened: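 Pooled data from healthy adults, adult HAE patients and pediatric HAE patients aged 2-17 (2172 plasma concentrations, LC-MS/MS) were fitted with a two-compartment model. It had first-order absorption, lag time, and allometric weight effects with estimated exponents. Between-subject variability was log-normal, with additive plus proportional residual error. Covariates were weight, age, sex, race and attack within 12 h. CIs came from about 1000 bootstrap replicates, with prediction-corrected VPC.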

[4] = adult patients with HAE, SC 30 mg, n = 4
[5] = adult patients with HAE, SC 45 mg, n = 4
[6] = healthy subjects, SC 0.4 mg/kg, n = 24
[7] = healthy subjects, SC 30 mg, n = 109
[8] = pediatric patients with HAE 2-5 years, SC 0.4 mg/kg, n = 2
[9] = pediatric patients with HAE, SC 0.4 mg/kg (≤30 mg)
[10] = final popPK model, typical value, reference 70 kg
[11] = typical 70-kg adult, final popPK model

NC(N)=NCCC[C@@H](N)C(=O)N[C@@H](CCCN=C(N)N)C(=O)N1CCC[C@H]1C(=O)N1C[C@H](O)C[C@H]1C(=O)NCC(=O)N[C@@H](Cc1cccs1)C(=O)N[C@@H](CO)C(=O)N1Cc2ccccc2C[C@@H]1C(=O)N1[C@H](C(=O)N[C@@H](CCCN=C(N)N)C(=O)O)C[C@@H]2CCCC[C@@H]21 [icatibant]
Median time to 50% probability of TOSR ([1]; first tertile of CTOSR): 2.00 h | Time within which all patients displayed resolution of symptoms ([1]; pediatric patients with HAE, single SC 0.4 mg/kg (≤30 mg)): ≤ 4 h | Median time to 50% probability of TOSR ([1]; second tertile of CTOSR): 1.03 h | Time to achievement of maximum plasma concentrations ([2]; adults, single subcutaneous injection of 30 mg): ≤ 1 h | Parent drug excreted unchanged in human urine ([2]; human): < 10% | AUC0-6, mean (%CV) (Exposure parameters; [4]): 2725 (25.3) ng·h/mL | AUC0-6, median [range] (Exposure parameters; [4]): 2975 [1734‐3216] ng·h/mL | Cmax, mean (%CV) (Exposure parameters; [4]): 1279 (16.7) ng/mL | Cmax, median [range] (Exposure parameters; [4]): 1254 [1056‐1551] ng/mL | AUC0-6, mean (%CV) (Exposure parameters; [5]): 5473 (18.6) ng·h/mL | AUC0-6, median [range] (Exposure parameters; [5]): 5565 [4155‐6608] ng·h/mL | Cmax, mean (%CV) (Exposure parameters; [5]): 2136 (16.3) ng/mL | Cmax, median [range] (Exposure parameters; [5]): 2222 [1680‐2421] ng/mL | AUC0-6, mean (%CV) (Exposure parameters; [6]): 2669 (20.9) ng·h/mL | AUC0-6, median [range] (Exposure parameters; [6]): 2704 [1720‐3829] ng·h/mL | Cmax, mean (%CV) (Exposure parameters; [6]): 1240 (25.1) ng/mL | Cmax, median [range] (Exposure parameters; [6]): 1258 [836‐2120] ng/mL | AUC0-6, mean (%CV) (Exposure parameters; [7]): 2038 (23.8) ng·h/mL | AUC0-6, median [range] (Exposure parameters; [7]): 1941 [1126‐3311] ng·h/mL | Cmax, mean (%CV) (Exposure parameters; [7]): 974 (30.1) ng/mL | Cmax, median [range] (Exposure parameters; [7]): 915 [524‐2115] ng/mL | AUC0-6, mean (%CV) (Exposure parameters; [8]): 900 (24.6) ng·h/mL | AUC0-6, median [range] (Exposure parameters; [8]): 900 [744‐1056] ng·h/mL | Cmax, mean (%CV) (Exposure parameters; [8]): 692 (18.1) ng/mL | Cmax, median [range] (Exposure parameters; [8]): 692 [604‐780] ng/mL | Mean AUC0-6 lower than in adult patients with HAE treated with 30 mg (Exposure parameters; [9]): about 50% | Mean Cmax lower than in adult patients with HAE treated with 30 mg (Exposure parameters; [9]): ~42% | Cl/F lower than in a 70-kg adult ([3]; 60-kg adolescent (aged 12-17 years), final popPK model): 7% | Time to complete absorption after dosing ([3]; SC dosing, expected from final popPK model): ≤ 1 h | Absorption half-life t1/2(a) ([3]; corresponding to ka = 3.27 h^–1, SC dosing, final popPK model): ~12.7 min | Allometric exponent of weight (weight/70) on Vc/F ([3]; final popPK model): 0.671 | Allometric exponent of weight (weight/70) on Vp/F ([3]; final popPK model): 0.671 | Multiplicative factor on Vc/F if female ([3]; final popPK model): 0.855 | Multiplicative factor on Vc/F if nonwhite ([3]; final popPK model): 1.11 | Typical Cl/F lower in females than in males ([3]; final popPK model): about 12% | Typical Cl/F lower in pediatric patients who experienced an acute attack ([3]; final popPK model): 9% | Typical Vc/F higher in nonwhite than in white subjects ([3]; final popPK model): 11% | ka (absorption rate constant) ([3]; final popPK model, SC dosing, n = 172 (adults and pediatric HAE), typical value): 3.27 h^–1 | tlag (lag time) ([3]; final popPK model, SC dosing, n = 172, typical value): 0.0426 h | Vc/F (apparent central volume of distribution) ([3]; final popPK model, SC dosing, n = 172, typical value, reference 70 kg): 20.4 L | Cl/F (apparent total clearance) ([3]; final popPK model, SC dosing, n = 172, typical value, reference 70 kg, age 25): 15.4 L/h | Clp/F (apparent intercompartmental clearance) [3, 10]: 0.398 L/h | Vp/F (apparent peripheral volume of distribution) [3, 10]: 1.75 L | Clearance slower relative to a subject aged 25 years ([3]; subject aged 45 years, age effect of final popPK model): 20% | Cl/F lower than in a 70-kg adult ([3]; typical 40-kg child (aged 2-11 years), final popPK model): 25% | Distribution half-life t1/2(α) [3, 11]: 53.4 min | Terminal elimination half-life t1/2(β) [3, 11]: 192 min
